Measurements pooled from the literature.
Each line is one published result; the experiments were not run side by side.
Target: Mitogen-activated protein kinase kinase kinase 4 (MAP3K4, Homo sapiens, UniProt Q9Y6R4)

c1cnn2ncc(-c3ccnc(N4CCC45COC5)n3)c2c1  remaining binding (binding; 1 µM): 97%
CC1=C(C#N)C(c2ccc3c(c2)c(NC(=O)c2ccccc2C)nn3C)C(C#N)=C(C)N1  remaining binding (cell-free assay; competition with immobilised ligand; 1 µM): 84%
O=C(c1ccc(Nc2ncc(Cl)c(-c3cc4ccccc4s3)n2)cc1)N1CCC(N2CCCC2)CC1  remaining binding (binding; competition with immobilised ligand; 1 µM): 33%
Cc1c[nH]c2nccc(Oc3c(F)cc(Nc4cc(Cl)nc(N)n4)cc3F)c12  remaining binding (cell-free assay; competition with immobilised ligand; 0.1 µM): 100%
O=C(c1ccc(Nc2ncc(Cl)c(-c3ccc(Cl)s3)n2)cc1)N1CCC(N2CCCC2)CC1  remaining binding (binding; competition with immobilised ligand; 1 µM): 61%
CC(C)(C)c1ccc(-c2nc(CBr)nn2-c2cccc(O)c2)cc1  remaining binding (cell-free assay; competition with immobilised ligand; 10 µM): 91%
CN(C)c1nccc(-c2cnc3ncccn23)n1  remaining binding (binding; 1 µM): 100%
C[C@@H](c1ccc(-n2cnc3c(N)ncnc32)cc1)N1CCc2nn(C)c(Cc3ccccc3)c2C1=O  remaining binding (binding; competition with immobilised ligand; 0.1 µM): 100%
C[C@@H]1CN(c2ccc3ncc(-c4ccc5[nH]nc(C6CC6)c5c4)n3n2)C[C@H](C)O1  remaining binding (binding; competition with immobilised ligand; 50 nM): 100%
F[C@@H]1CCN(c2nccc(-c3cnn4ncccc34)n2)C1  remaining binding (binding; 1 µM): 78%
CSc1cccnc1N1CCN(Cc2nc3ccccc3[nH]2)CC1  remaining binding (cell-free assay; competition with immobilised ligand; 1 µM): 100%
c1cncc(-c2cccc(Nc3nccc(NC4CCCCC4)n3)c2)c1  remaining binding (binding; competition with immobilised ligand; 10 µM): 88%
Cc1nc(N2CC[C@@H](O)C2)ncc1-c1cc(C(F)(F)F)cc2[nH]ncc12  remaining binding (binding; competition with immobilised ligand; 1 µM): 100%
CN(C)c1nccc(-c2cnn3ncccc23)n1  remaining binding (binding; 1 µM): 100%
CNC(=O)[C@@H]1CC[C@@H](n2c(-c3ccc4cnccc4c3)nc3ccc(C(=O)NCc4cccc(C(N)=O)c4)cc32)C1  remaining binding (binding; competition with immobilised ligand; 1 µM): 100%
CC(=O)N1CCC(c2ccc(C(=O)NC3=NCCN3)cc2C(F)(F)F)CC1  remaining binding (cell-free assay; competition with immobilised ligand; 1 µM): 81%
N[C@H]1CCN(c2nccc(-c3cnn4ncccc34)n2)C1  remaining binding (binding; 1 µM): 100%
O=C(N[C@H]1CCCCC/C=C\C2C[C@@]2(C(=O)O)NC(=O)[C@@H]2C[C@@H](Oc3ccncc3)CN2C1=O)OC1CCCC1 (stereo partly drawn)  remaining binding (binding; competition with immobilised ligand; 1 µM): 91%
COc1cnc(Nc2cccc(S(N)(=O)=O)c2)nc1N1CCN(c2ccccc2)CC1  remaining binding (binding; competition with immobilised ligand; 1 µM): 100%
C[C@@H]1CCN(c2nccc(-c3cnn4ncccc34)n2)C1  remaining binding (binding; 1 µM): 100%
O=C(c1ccc(Nc2nccc(-c3cc4ccccc4s3)n2)cc1)N1CCC(N2CCCC2)CC1  remaining binding (binding; competition with immobilised ligand; 1 µM): 70%
O=C(Nc1c[nH]nc1C(=O)NC1CCNCC1)c1cc(F)cc(F)c1  remaining binding (binding; competition with immobilised ligand; 1 µM): 100%
COc1ccc2c(O[C@@H]3C[C@H]4C(=O)N[C@]5(C(=O)O)CC5/C=C\CCCCC[C@H](NC(=O)OC5CCCC5)C(=O)N4C3)cc(-c3csc(NC(=O)C(C)C)n3)nc2c1C (stereo partly drawn)  remaining binding (cell-free assay; competition with immobilised ligand; 1 µM): 74%
CCN1CCN(Cc2ccc(C(=O)Nc3ccc(C)c(Oc4ccc5c(c4)CC(=O)N5)c3)cc2C(F)(F)F)CC1  remaining binding (binding; competition with immobilised ligand; 1 µM): 100%
